Assay results: PubChem BioAssay AID652011 (Sanford-Burnham Center for Chemical Genomics, 2013)

Target: Hypoxia-inducible factor 1-alpha (Homo sapiens) (UniProt Q16665)
Test: HIF-1a and HIF-2a reporter inhibitors, SAR follow-up, cell-based, luminescence, MIAPaCa-2, 786-0, panel (AID 652011)
Conditions: MIAPaCa-2/PANC HIF reporter, luciferase luminescence, desferoxamine, overnight, HIF1a, run 2; at 99 µM (top of the series)
How it was run: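 Probe or stimulus – desferoxamine stimulus · Times – overnight compound incubation at 37 °C, 10 min reagent · Doses – compounds from 10 mM and 0.3125 mM stocks, 1% DMSO final · Technique – luminescence, One-Glo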

Chain of Hypoxia-inducible factor 1-alpha (Homo sapiens) (Q16665 whole entry, looked up): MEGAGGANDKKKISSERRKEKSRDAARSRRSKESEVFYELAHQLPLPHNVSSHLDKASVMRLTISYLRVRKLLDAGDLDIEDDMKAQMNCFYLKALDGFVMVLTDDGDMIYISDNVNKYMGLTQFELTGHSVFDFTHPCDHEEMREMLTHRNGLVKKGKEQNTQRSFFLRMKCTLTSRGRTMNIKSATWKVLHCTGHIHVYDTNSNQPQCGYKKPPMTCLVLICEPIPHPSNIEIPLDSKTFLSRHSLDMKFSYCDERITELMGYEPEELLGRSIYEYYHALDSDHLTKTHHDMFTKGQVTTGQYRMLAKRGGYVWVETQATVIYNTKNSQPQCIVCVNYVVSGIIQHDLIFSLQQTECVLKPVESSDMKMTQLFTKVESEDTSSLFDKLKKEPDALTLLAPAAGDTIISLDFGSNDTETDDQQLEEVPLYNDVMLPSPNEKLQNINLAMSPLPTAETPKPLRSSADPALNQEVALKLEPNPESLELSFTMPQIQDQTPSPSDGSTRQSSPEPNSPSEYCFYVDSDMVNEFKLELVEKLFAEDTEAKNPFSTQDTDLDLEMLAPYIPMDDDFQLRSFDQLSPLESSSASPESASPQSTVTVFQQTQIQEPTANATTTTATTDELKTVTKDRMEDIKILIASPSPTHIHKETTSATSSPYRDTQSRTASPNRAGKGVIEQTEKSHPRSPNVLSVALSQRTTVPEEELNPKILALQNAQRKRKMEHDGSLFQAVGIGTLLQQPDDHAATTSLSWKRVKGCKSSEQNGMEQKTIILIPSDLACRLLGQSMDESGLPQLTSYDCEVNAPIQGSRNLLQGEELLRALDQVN

Compound	inhibition [%]
CCNC(=O)CCc1nc(-c2ccccc2Cl)no1	-3.81
CCc1ccc(-c2noc(CCC(=O)NC)n2)cc1	-34.1
CC(C)c1ccc(-c2noc(CCC(=O)NC3CC3)n2)cc1	-9.97
CCC(C)NC(=O)CCc1nc(-c2ccc(C(C)(C)C)cc2)no1 (stereo not given)	-28.9
CCCCc1ccc(-c2noc(CCC(=O)NC3CC3)n2)cc1	36
CNC(=O)CCc1nc(-c2ccc(Cl)cc2)no1	-33.8
CCC(C)NC(=O)CCc1nc(-c2ccc(C(C)C)cc2)no1 (stereo not given)	-0.644
CC(C)(C)c1ccc(-c2noc(CCC(=O)N3CCOCC3)n2)cc1	-1.55
CCCCc1ccc(-c2noc(CCC(=O)NCC)n2)cc1	17.4
CC(C)(C)NC(=O)CCc1nc(-c2ccc(C(C)(C)C)cc2)no1	96.7
